Assay outcomes (PubChem)
zVAD death inh = blocks zVAD induced death of L929 cells; L929 zVAD necroptosis rescue, ATP luminescence, 24 h; with zVAD 60 µM; viability rescue, % at 10 µM; 220,000 tested, 0.38% active; AID 1377;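 active = activation, scaled between plate controls, above about 75%, limit read from the data; inactive = activation under that limit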;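 also: 0% = zVAD with DMSO and 100% = DMSO alone without zVAD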
Dynein cargo inh = dynein cargo transport inhibition; AID 1381; z-score, hits read low; 220,000 tested, 0.47% active; 3617.4 mouse cells, GR-EGFP nuclear translocation imaging; test concentration mostly 20 µM; stimulated with dexamethasone, 1 µM; active compounds read low;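 active = plate z-score of nuclear minus cytoplasmic receptor signal below a set negative limit, without overly bright fluorescence or cell loss, cut at about -3.5 in these data, passing the limit was not always enough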;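 also: z-score of nuclear minus cytoplasmic ring GR-EGFP intensity difference per well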
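medium = tetracycline-free induction medium containing charcoal-stripped FBS | also added = 1.0 µM final dexamethasone stimulus | schedule = 48 h induction, 1 h compound, 30 min dex at 37 °C | technique = fixed, Hoechst-stained cells imaged at 10x for EGFP | measure = GR-EGFP nuclear translocation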
Autophagy mod = autophagy modulation, high-content screen; 190,000 tested, 0.98% active; MEF GFP-LC3 puncta imaging; test concentration mostly 10 µM; calls only at 10 µM (by protocol);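 active = percentage of spot-positive cells more than 3 SD above its plate mean, without a fluorescence outlier flag or 80% toxicity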;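 also: spot-positive cell cutoff set from DMSO-treated cells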
TNF death inh = inhibitors of TNF-alpha induced necroptosis in Jurkat FADD-/- cells; activation (protection from cell death), % at 10 µM; AID 463075; Jurkat FADD-/- TNF necroptosis rescue, ATP luminescence, 24 h; 0 = TNF only, 100 = no-TNF cells; 220,000 tested, 0.068% active;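 active = activation, meaning protection from cell death, of at least 50% relative to plate controls; inactive = activation below 50%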;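 also: necroptosis triggered by 40 ng/mL TNF-alpha added together with compound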
Mdm2 ligase inh = inhibitors of human Mdm2 E3 ubiquitin ligase; Q00987; signal enhancement, % at 5 µM; cell-based MDM2 ubiquitination luciferase reporter, 2 h; 0 = plate control, 100 = twice control, blank-subtracted; 210,000 tested, 0.11% active;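 active = signal enhancement of 30% or more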;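 also: luminescence tracks abundance of the self-degrading MDM2-luciferase fusion protein; higher signal means inhibition of MDM2 E3 ligase activity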
Target sequence (Q00987 whole entry, looked up, the tested form may be a part): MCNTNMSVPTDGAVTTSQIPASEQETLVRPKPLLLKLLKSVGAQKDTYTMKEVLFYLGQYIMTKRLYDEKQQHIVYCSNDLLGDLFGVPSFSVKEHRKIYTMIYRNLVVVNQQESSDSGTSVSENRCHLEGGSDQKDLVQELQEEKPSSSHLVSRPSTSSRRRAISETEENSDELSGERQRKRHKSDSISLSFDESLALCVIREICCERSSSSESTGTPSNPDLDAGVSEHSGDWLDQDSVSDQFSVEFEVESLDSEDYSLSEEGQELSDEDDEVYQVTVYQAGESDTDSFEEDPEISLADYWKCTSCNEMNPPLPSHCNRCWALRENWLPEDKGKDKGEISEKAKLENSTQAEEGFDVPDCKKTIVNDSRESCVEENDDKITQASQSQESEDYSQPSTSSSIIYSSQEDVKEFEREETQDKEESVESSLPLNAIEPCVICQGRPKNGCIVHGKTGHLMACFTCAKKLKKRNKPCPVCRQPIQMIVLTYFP
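Assay system: stable mammalian line carrying autodegrading MDM2–luciferase fusion reporter; amount: 2000 cells seeded into each well; buffer or medium: DMEM; benchmarks: plate control and blank wells; signal: luciferase luminescence; timing: 2 h compound exposure at 37 °C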
An asterisk follows results filed as active; i = inactive; . = no result given; + = active, no number. Shown are actives, neighbours in structure and some others; about 1.8% of the full set was active somewhere.

SMILES | zVAD death inh | Dynein cargo inh | Autophagy mod | TNF death inh | Mdm2 ligase inh
Cc1cc(C)c2c(=O)n(CC(=O)N3CCC(Cc4ccccc4)CC3)sc2n1 | 0.4 | -1.51 | i | -5.9 | -11.1
N#Cc1ccc(CSc2nnc(Cc3cccs3)n2Cc2ccco2)cc1 | -0.8 | 0.369 | + | 0.8 | -14.8
C=CCN1C(=O)/C(=C2/Sc3ccc(OC)cc3N2C)SC1=Nc1ccccc1 | 9.1 | -0.584 | i | -0.2 | -4.2
CC(=O)OCCNc1cc(N2CCN(C)CC2)c2noc3c2c1C(=O)c1ccccc1-3 | 17.6 | -0.945 | i | 1.5 | -35.1
N#Cc1cc2ccccc2nc1SCC(=O)Nc1ccccc1N1CCOCC1 | 0.0 | 0.37 | + | 2.8 | 17.6
CCOC(=O)c1c(NC(=O)CC2Sc3ccc(C(F)(F)F)cc3NC2=O)sc(C)c1C (stereo unspecified) | 0.2 | 0.491 | i | -0.6 | -21.0
Cc1cccc(C)c1OCC(O)CN1CCC(CN2C(=O)c3cccc4cccc(c34)C2=O)CC1 (stereo unspecified) | 1.2 | 0.392 | + | -14.8 | -17.3
CCC(CO)[n+]1c(C)cc(/C=C2\Sc3ccccc3N2Cc2ccccc2)cc1C (stereo unspecified) | 1.1 | 5.57 | + | -0.7 | -32.9
O=C(Nc1cc(S(=O)(=O)N2CCCCC2)ccc1Cl)c1ccccc1NS(=O)(=O)c1ccc(F)cc1 | 0.2 | 0.554 | + | -0.8 | -25.2
O=C(OCC(=O)N1CCCC1)c1c2c(nc3ccccc13)CCCCC2 | -1.1 | 1.48 | i | -0.6 | -19.7
Cc1ccc(C)c(N(C)C(=O)COc2cc(=O)n(C)c3ccccc23)c1 | 0.6 | 0.125 | + | -3.8 | -12.9
Cn1c(=O)cc(OCCCC(=O)Nc2ccccn2)c2ccccc21 | 89.0* | -0.265 | i | 5.7 | 1.8
Cc1ccc(-c2nnn(C/C(N)=N/O)n2)cc1 | 4.9 | -1.05 | i | 0.1 | 5.8
Cc1ccc2nc(C)c3c(c2c1)SCC3 | 0.0 | 0.305 | . | -2.6 | -5.0
CC(=O)N(c1ccc(Cl)cc1)c1cn(C(C)=O)c2ccccc12 | 0.1 | -0.466 | i | 1.0 | -20.1
Cn1c(=O)c(C(=O)CCl)c(N)n(Cc2ccccc2)c1=O | -3.0 | -0.162 | i | -16.3 | .
CCCOc1ccc(N2C(=O)CC(N(CCOC34CC5CC(CC(C5)C3)C4)C(C)=O)C2=O)cc1 (stereo unspecified) | 0.5 | 2 | i | -0.4 | -26.2
COC(OC)c1ccc(C#N)c(=O)[nH]1 | 0.7 | 0.58 | i | -0.6 | -22.2
Cc1ccccc1C(=O)NC(C(N)=O)P(=O)(OC(C)C)OC(C)C (stereo unspecified) | 0.0 | -0.76 | . | 0.2 | -8.2
COc1ccc(CCNC(=O)COC(=O)c2cnc(C)cn2)cc1OC | 0.7 | 0.744 | i | -0.2 | 30.7*
Cc1ccc(NC(=O)c2cc(N3C(=O)CCC3=O)ccc2N2CCCCC2)cc1 | 0.3 | 1.18 | i | 0.1 | -3.9
CCN1CCN(C(=O)CCc2nc3ccccc3c(=O)[nH]2)CC1 | 0.1 | -0.506 | i | -0.8 | 36.8*
O=C(NCc1ccc(C(=O)O)cc1)OCc1ccccc1 | 1.2 | -0.41 | i | 0.1 | -14.5
CCc1c(C)c(C#N)c2nc3ccccc3n2c1N(C)C | 0.3 | 1.27 | i | -0.2 | -22.3
O=C(COc1ccc(Cl)cc1)Nc1ccc2c(c1)CCC2 | 0.1 | -0.468 | i | 1.9 | -12.2
SMILES | zVAD death inh | Dynein cargo inh | Autophagy mod | TNF death inh | Mdm2 ligase inh
C=CCNC(=O)CSc1nnc(C(CC)N(C)C)n1C1CCCCC1 (stereo unspecified) | 0.0 | -0.627 | . | 3.3 | -16.3
O=C(/C=C/c1ccoc1)c1ccccc1O | 0.8 | -1.75 | i | 2.1 | -5.1
CCOc1ccc(-n2cc(-c3ccccc3)c3c(N4CCOCC4)ncnc32)cc1 | 1.7 | -0.533 | + | -4.7 | -7.8
COc1ccc(CC2(CO)CCN(Cc3ccc4nsnc4c3)CC2)cc1 | 4.8 | -0.026 | i | 1.6 | 9.2
COC(=O)C1=C(C)Nc2nc(SCc3ccccc3)[nH]c(=O)c2C1c1cccs1 (stereo unspecified) | . | 0.117 | i | 0.5 | .
Cc1ccc(C(=O)/C=C/c2cn(CC(O)CN3CCOCC3)c3ccccc23)cc1 (stereo unspecified) | 77.4* | 1.86 | i | 4.2 | -0.4
CCCN1C=CC(=C/C=C(\C#N)C(=O)OCC)C=C1 | 88.9* | -0.754 | i | 3.5 | -22.8
c1csc(Cc2nc3ccccc3[nH]2)c1 | 13.9 | -1.04 | i | 64.9* | -0.1
Cc1ccc(C)c2nc3sc(C(=O)N4CCOCC4)c(N)c3cc12 | 11.1 | -1.11 | i | -3.2 | -5.5
CCOC(=O)C1=C(CSc2nc(-c3ccncc3)ccc2C#N)OC(N)=C(C#N)C1c1cccnc1 (stereo unspecified) | 5.1 | -1.55 | i | -3.9 | -18.1
Cc1c(C(=O)OCC(C)C)[nH]c2c1C(=O)CC(c1cccs1)C2 (stereo unspecified) | -1.8 | 0.0211 | i | -14.7 | -21.5
O=C(Nc1cccnc1)c1ccc(-c2ccc(Cl)cc2)o1 | 19.4 | 0.237 | + | 2.4 | -3.3
CCOC(=O)c1ccc(NC(=O)Nc2ccc3c4c(cccc24)C(=O)N3CC)cc1 | 0.8 | 0.493 | + | -1.5 | -11.2
Cn1cccc2[nH]c(=O)nc1-2 | -0.1 | 0.239 | . | 1.3 | -1.4
CCN1C(=O)c2cccc3c(NS(=O)(=O)c4ccc(NC(C)=O)cc4)ccc1c23 | -0.2 | -0.895 | i | -9.9 | -8.8
O=c1[nH]nc(SCc2cc(Cl)ccc2Cl)c(=O)[nH]1 | 0.2 | 0.0495 | . | -0.1 | -10.3
COc1ccc2[nH]c3c(c2c1)CCNC3C1CC=C(C)CC1 (stereo unspecified) | -2.1 | -0.0893 | + | -2.4 | -7.3
CCCCOc1ccc(-c2nnn(CC(=O)NCc3ccco3)n2)cc1 | 0.2 | 0.741 | + | -8.9 | -18.0
CC(=O)N(C1=C(Cl)C(=O)c2ccccc2C1=O)C1CCCCC1 | -1.6 | -6.01* | . | -32.5 | -85.3
COc1ccc2c(c1)CCc1c(C(=O)Nc3cc(C)n(Cc4ccc(Cl)cc4)n3)noc1-2 | 4.3 | -1.19 | i | 1.4 | -10.2
Cc1ccc(-n2c(C)nc3c(cnn3-c3ccc(F)cc3)c2=O)cc1C | 1.8 | -0.361 | + | -7.4 | -19.6
CSCC[C@H](NC(=O)C(C)Oc1ccc(Cl)cc1)c1nc2ccccc2[nH]1 (stereo partly specified) | 0.3 | -0.835 | i | 0.3 | 11.8
Cc1cnc(NC(=O)C2(c3ccccc3)CC2)s1 | 3.1 | -0.423 | i | 62.9* | -13.9
